Experimental data reported in ChEMBL document CHEMBL1158347, “Substituted quinazolines, part 3. Synthesis, in vitro antitumor activity and molecular modeling study of certain 2-thieno-4(3H)-quinazolinone analogs” (2009).

Columns and labels:
Format in all cases: functional
[1] = Growth inhibition of human leukemia cells after 48 hrs; settings: Leukemia cell
Method in brief: (§1)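 NCI in vitro disease-oriented human tumor cell line screen. Compounds passing a one-dose primary assay (MCF-7, NCI-H460, SF-268; pass = growth of any line reduced to 32% or less) were tested on the 60-line panel over a 5-log dose range. Compounds were dissolved in DMSO, with under 1% DMSO in final dilutions, and tested in duplicate at 6×10^4 cells/ml. Cells were incubated at 37 °C in 5% CO2 for 48 h, then diluted 10-fold in saline and counted with a Coulter counter, with counts corrected for dilution. Controls held PBS/DMSO at identical dilutions. GI50 was reported per line and as subpanel/full-panel mean-graph midpoint.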

[2] = Growth inhibition of human renal cancer cells after 48 hrs; settings: Cancer cell lines; method in brief: as §1
CCRF-CEM = experiment: Growth inhibition of human CCRF-CEM cells after 48 hrs; settings: for CC50: read-out: LC50 (the source's name); method in brief: as §1
HL-60(TB) = experiment: Growth inhibition of human HL-60(TB) cells after 48 hrs; settings: HL-60, 48 h; for CC50: read-out: LC50 (the source's name)
Method in brief: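 NCI 60-cell-line screen over a 5-log dose range. Compounds were dissolved in DMSO, final DMSO under 1%. Duplicate wells were seeded at 6×10^4 cells/ml, with PBS/DMSO vehicle controls at identical dilutions. Cells were incubated 48 h at 37 °C in humidified 5% CO2, diluted 10-fold in saline, and counted by Coulter counter with dilution correction. GI50 read-out.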

[3] = Growth inhibition of human melanoma cells after 48 hrs; settings: Melanoma cell; method in brief: as §1
UACC-257 = experiment: Growth inhibition of human UACC257 cells after 48 hrs; settings: UACC-257, 48 h; method in brief: as §1
[4] = Growth inhibition of human Colon cancer cells after 48 hrs; settings: Cancer cell lines; method in brief: as §1
SF-539 = experiment: Growth inhibition of human SF539 cells after 48 hrs; settings: SF-539, 48 h; method in brief: as §1
[5] = Growth inhibition of human prostate cancer cells after 48 hrs; settings: Cancer cell lines; method in brief: as §1
T47D = experiment: Growth inhibition of human T47D cells after 48 hrs; method in brief: as §1
K562 = experiment: Growth inhibition of human K562 cells after 48 hrs; settings: K562, 48 h; method in brief: as §1
[6] = Growth inhibition of human breast cancer cells after 48 hrs; settings: Cancer cell lines; method in brief: as §1
RPMI-8226 = experiment: Growth inhibition of human RPMI8226 cells after 48 hrs; settings: RPMI-8226, 48 h; for CC50: read-out: LC50 (the source's name); method in brief: as §1
[7] = Growth inhibition of human ovarian cancer cells after 48 hrs; settings: Cancer cell lines; method in brief: as §1
NSCLC = experiment: Growth inhibition of human NSCLC cells after 48 hrs; method in brief: as §1
MCF7 = experiment: Growth inhibition of human MCF7 cells after 48 hrs; settings: MCF7, 48 h; for CC50: read-out: LC50 (the source's name); method in brief: as §1
[8] = Growth inhibition of human CNS cancer cells after 48 hrs; settings: Cancer cell lines; method in brief: as §1
SK-MEL-2 = experiment: Growth inhibition of human SK-MEL-2 cells after 48 hrs; settings: SK-MEL-2, 48 h; method in brief: as §1
[9] = read-out: LC50 (the source's name)

SMILES: O=c1c2cc(I)ccc2nc(-c2cccs2)n1NC(=S)Nc1ccccc1
- GI50 [1]: 11.5 µM
- TGI [1]: 38.5 µM
- GI50 [2]: 32.5 µM
- TGI [2]: 84.8 µM
- GI50 (CCRF-CEM): 21 µM
- TGI (CCRF-CEM): 61 µM
- CC50 (CCRF-CEM): > 100 µM
- GI50 (HL-60(TB)): 1 µM
- TGI (HL-60(TB)): 22 µM
- CC50 (HL-60(TB)): > 100 µM
- GI50 [3]: 23.1 µM
- TGI [3]: 62.8 µM
- GI50 (UACC-257): 17 µM
- LC50 (UACC-257): > 100 µM
- TGI (UACC-257): 66 µM
- GI50 [4]: 29.5 µM
- TGI [4]: 84 µM
- GI50 (SF-539): 34 µM
- TGI (SF-539): > 100 µM
- CC50 (SF-539; [9]): > 100 µM
- GI50 [5]: 25.8 µM
- TGI [5]: 76.2 µM
- GI50 (T47D): 3 µM
- LC50 (T47D): > 100 µM
- TGI (T47D): 17 µM
- GI50 (K562): 0.02 µM
- LC50 (concentration killing 50% of cells) (K562): 75 µM
- TGI (K562): 10 µM
- GI50 [6]: 19.4 µM
- TGI [6]: 60.3 µM
- GI50 (RPMI-8226): 19 µM
- TGI (RPMI-8226): 52 µM
- CC50 (RPMI-8226): > 100 µM
- GI50 [7]: 21.5 µM
- TGI [7]: 77.5 µM
- GI50 (NSCLC): 24 µM
- TGI (NSCLC): 75.2 µM
- GI50 (MCF7): 29 µM
- TGI (MCF7): 88 µM
- CC50 (MCF7): > 100 µM
- GI50 [8]: 29.2 µM
- TGI [8]: 81.4 µM

SMILES: CCCCNC(=O)c1cc(I)ccc1NC(=O)c1cccs1
- GI50 [1]: 83.8 µM
- TGI [1]: > 100 µM
- GI50 [2]: > 100 µM
- TGI [2]: > 100 µM
- GI50 [3]: > 100 µM
- TGI [3]: > 100 µM
- GI50 [4]: > 100 µM
- TGI [4]: > 100 µM
- GI50 [5]: > 100 µM
- TGI [5]: > 100 µM
- GI50 [6]: > 100 µM
- TGI [6]: > 100 µM
- GI50 [7]: > 100 µM
- TGI [7]: > 100 µM
- GI50 (NSCLC): 96 µM
- TGI (NSCLC): > 100 µM
- GI50 [8]: > 100 µM
- TGI [8]: > 100 µM

SMILES: CCSc1nc(-c2cccs2)nc2ccc(I)cc12
- TGI [1]: > 100 µM
- GI50 [2]: > 100 µM
- TGI [2]: > 100 µM
- GI50 [3]: > 100 µM
- TGI [3]: > 100 µM
- GI50 [4]: 94.6 µM
- TGI [4]: > 100 µM
- GI50 [5]: > 100 µM
- TGI [5]: > 100 µM
- GI50 [6]: 71.4 µM
- TGI [6]: > 100 µM
- GI50 [7]: 85.2 µM
- TGI [7]: > 100 µM
- GI50 (NSCLC): 84.2 µM
- TGI (NSCLC): > 100 µM
- GI50 [8]: > 100 µM
- TGI [8]: > 100 µM

SMILES: NS(=O)(=O)c1ccc(-n2c(-c3cccs3)nc3ccc(I)cc3c2=O)cc1
- GI50 (SK-MEL-2): 22 µM
- LC50 (SK-MEL-2): > 100 µM
- TGI (SK-MEL-2): 48 µM
- GI50 [1]: 35.3 µM
- TGI [1]: 87.7 µM
- GI50 [2]: 24.7 µM
- TGI [2]: 64.1 µM
- CC50 [2, 9]: 94.1 µM
- GI50 (CCRF-CEM): 41 µM
- TGI (CCRF-CEM): > 100 µM
- CC50 (CCRF-CEM): > 100 µM
- GI50 (HL-60(TB)): 20 µM
- TGI (HL-60(TB)): 64 µM
- CC50 (HL-60(TB)): > 100 µM
- GI50 [3]: 17.6 µM
- TGI [3]: 43 µM
- GI50 (UACC-257): 0.05 µM
- LC50 (UACC-257): > 100 µM
- TGI (UACC-257): 19 µM
- GI50 [4]: 24.8 µM
- LC50 [4]: 87.1 µM
- TGI [4]: 59.3 µM
- GI50 [5]: 22.7 µM
- TGI [5]: 58.9 µM
- GI50 (T47D): 19 µM
- LC50 (T47D): 99 µM
- TGI (T47D): 44 µM
- GI50 (K562): 37 µM
- LC50 (concentration killing 50% of cells) (K562): > 100 µM
- TGI (K562): > 100 µM
- GI50 [6]: 23.3 µM
- TGI [6]: 62.5 µM
- GI50 (RPMI-8226): 25 µM
- TGI (RPMI-8226): 62 µM
- CC50 (RPMI-8226): > 100 µM
- GI50 [7]: 23.5 µM
- TGI [7]: 65.1 µM
- GI50 (NSCLC): 24 µM
- TGI (NSCLC): 61.3 µM
- GI50 (MCF7): 23 µM
- TGI (MCF7): 65 µM
- CC50 (MCF7): > 100 µM
- GI50 [8]: 30.3 µM
- TGI [8]: 73.8 µM

SMILES: NNC(=O)COc1nc(-c2cccs2)nc2ccc(I)cc12
- GI50 (SK-MEL-2): 25 µM
- LC50 (SK-MEL-2): > 100 µM
- TGI (SK-MEL-2): 71 µM
- GI50 [1]: 25.4 µM
- TGI [1]: 80.5 µM
- GI50 [2]: 23.1 µM
- TGI [2]: 71.1 µM
- GI50 (CCRF-CEM): 20 µM
- TGI (CCRF-CEM): 88 µM
- CC50 (CCRF-CEM): > 100 µM
- GI50 (HL-60(TB)): 38 µM
- TGI (HL-60(TB)): > 100 µM
- CC50 (HL-60(TB)): > 100 µM
- GI50 [3]: 19.4 µM
- TGI [3]: 51.1 µM
- GI50 (UACC-257): < 0.01 µM
- LC50 (UACC-257): > 100 µM
- TGI (UACC-257): > 100 µM
- GI50 [4]: 24.3 µM
- TGI [4]: 66.9 µM
- GI50 [5]: 23.5 µM
- TGI [5]: 75.3 µM
- GI50 (T47D): 2 µM
- LC50 (T47D): > 100 µM
- TGI (T47D): 22 µM
- GI50 (K562): 37 µM
- LC50 (concentration killing 50% of cells) (K562): > 100 µM
- TGI (K562): > 100 µM
- GI50 [6]: 18.7 µM
- TGI [6]: 64.7 µM
- GI50 (RPMI-8226): 16 µM
- TGI (RPMI-8226): 39 µM
- CC50 (RPMI-8226): 97 µM
- GI50 [7]: 22.3 µM
- TGI [7]: 72.5 µM
- GI50 (NSCLC): 19.4 µM
- TGI (NSCLC): 59.6 µM
- GI50 (MCF7): 16 µM
- TGI (MCF7): 89 µM
- CC50 (MCF7): > 100 µM
- GI50 [8]: 20.7 µM
- TGI [8]: 62.1 µM

SMILES: O=c1[nH]cc(F)c(=O)[nH]1 [FLUOROURACIL]
- GI50 [1]: 15.1 µM
- TGI [1]: > 100 µM
- TGI [2]: > 100 µM
- TGI [3]: > 100 µM
- GI50 [4]: 8.37 µM
- TGI [4]: > 100 µM
- TGI [5]: > 100 µM
- TGI [6]: > 100 µM
- TGI [7]: > 100 µM
- GI50 (NSCLC): > 100 µM
- TGI (NSCLC): > 100 µM
- GI50 [8]: 72.1 µM
- TGI [8]: > 100 µM
